We go through five compounds from ChEMBL document CHEMBL2424622, “Development of amino-pyrimidine inhibitors of c-Jun N-terminal kinase (JNK): kinase profiling guided optimization of a 1,2,3-benzotriazole lead” (Bioorg Med Chem Lett, 2013).

In experiment [1] the target is Glycogen synthase kinase-3 alpha (Homo sapiens, UniProt P49840). Briefly: Competitive binding affinity to GSK3alpha (unknown origin) at 10 uM in presence of ATP relative to control. In a few lines:
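In vitro ATP-site competition binding format, run as one member of a diverse 128-kinase profiling panel. Each compound was tested at a single concentration across the whole panel.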

The target of experiment [2] is T1, Serine/threonine-protein kinase LATS1 (Homo sapiens) (UniProt O95835).
T1 sequence (whole entry): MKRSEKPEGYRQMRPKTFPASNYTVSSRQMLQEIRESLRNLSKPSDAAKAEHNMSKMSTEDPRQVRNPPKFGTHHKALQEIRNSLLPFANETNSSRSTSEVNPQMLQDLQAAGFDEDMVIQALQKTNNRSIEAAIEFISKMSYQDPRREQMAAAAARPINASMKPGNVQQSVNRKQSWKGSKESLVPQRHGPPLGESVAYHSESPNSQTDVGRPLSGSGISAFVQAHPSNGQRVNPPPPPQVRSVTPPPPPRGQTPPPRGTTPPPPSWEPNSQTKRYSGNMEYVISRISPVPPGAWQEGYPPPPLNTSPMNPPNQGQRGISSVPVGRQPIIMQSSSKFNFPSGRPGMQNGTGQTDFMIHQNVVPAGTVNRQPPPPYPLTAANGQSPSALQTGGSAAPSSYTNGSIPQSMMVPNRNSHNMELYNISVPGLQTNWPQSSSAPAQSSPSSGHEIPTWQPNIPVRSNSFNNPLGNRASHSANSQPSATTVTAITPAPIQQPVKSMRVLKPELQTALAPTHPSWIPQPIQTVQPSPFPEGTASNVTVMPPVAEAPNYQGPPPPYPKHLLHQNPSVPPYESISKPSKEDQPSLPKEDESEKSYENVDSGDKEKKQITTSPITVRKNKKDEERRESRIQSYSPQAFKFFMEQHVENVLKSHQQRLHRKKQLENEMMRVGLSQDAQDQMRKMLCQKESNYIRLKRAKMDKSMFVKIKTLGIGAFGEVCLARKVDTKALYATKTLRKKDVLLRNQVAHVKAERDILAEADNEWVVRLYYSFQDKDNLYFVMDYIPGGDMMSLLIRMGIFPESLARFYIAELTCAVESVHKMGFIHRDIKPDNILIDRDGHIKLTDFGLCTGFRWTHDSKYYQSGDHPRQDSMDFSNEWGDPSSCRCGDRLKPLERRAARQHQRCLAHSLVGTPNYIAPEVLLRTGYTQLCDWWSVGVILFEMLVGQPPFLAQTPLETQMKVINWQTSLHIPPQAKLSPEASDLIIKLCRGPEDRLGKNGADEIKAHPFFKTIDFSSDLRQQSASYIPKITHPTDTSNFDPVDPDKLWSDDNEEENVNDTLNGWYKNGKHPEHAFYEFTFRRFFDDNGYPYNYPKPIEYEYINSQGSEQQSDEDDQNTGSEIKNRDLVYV
Briefly: Competitive binding affinity to LATS1 (unknown origin) at 10 uM in presence of ATP relative to control.

Experiment [3] concerns the target Serine/threonine-protein kinase MRCK beta (Homo sapiens) (UniProt Q9Y5S2). The experiment is described as follows: Competitive binding affinity to MRCKB (unknown origin) at 10 uM in presence of ATP relative to control.
Experiment [4] concerns the target T2, Serine/threonine-protein kinase Nek1 (Homo sapiens) (UniProt Q96PY6).
T2 sequence (whole entry): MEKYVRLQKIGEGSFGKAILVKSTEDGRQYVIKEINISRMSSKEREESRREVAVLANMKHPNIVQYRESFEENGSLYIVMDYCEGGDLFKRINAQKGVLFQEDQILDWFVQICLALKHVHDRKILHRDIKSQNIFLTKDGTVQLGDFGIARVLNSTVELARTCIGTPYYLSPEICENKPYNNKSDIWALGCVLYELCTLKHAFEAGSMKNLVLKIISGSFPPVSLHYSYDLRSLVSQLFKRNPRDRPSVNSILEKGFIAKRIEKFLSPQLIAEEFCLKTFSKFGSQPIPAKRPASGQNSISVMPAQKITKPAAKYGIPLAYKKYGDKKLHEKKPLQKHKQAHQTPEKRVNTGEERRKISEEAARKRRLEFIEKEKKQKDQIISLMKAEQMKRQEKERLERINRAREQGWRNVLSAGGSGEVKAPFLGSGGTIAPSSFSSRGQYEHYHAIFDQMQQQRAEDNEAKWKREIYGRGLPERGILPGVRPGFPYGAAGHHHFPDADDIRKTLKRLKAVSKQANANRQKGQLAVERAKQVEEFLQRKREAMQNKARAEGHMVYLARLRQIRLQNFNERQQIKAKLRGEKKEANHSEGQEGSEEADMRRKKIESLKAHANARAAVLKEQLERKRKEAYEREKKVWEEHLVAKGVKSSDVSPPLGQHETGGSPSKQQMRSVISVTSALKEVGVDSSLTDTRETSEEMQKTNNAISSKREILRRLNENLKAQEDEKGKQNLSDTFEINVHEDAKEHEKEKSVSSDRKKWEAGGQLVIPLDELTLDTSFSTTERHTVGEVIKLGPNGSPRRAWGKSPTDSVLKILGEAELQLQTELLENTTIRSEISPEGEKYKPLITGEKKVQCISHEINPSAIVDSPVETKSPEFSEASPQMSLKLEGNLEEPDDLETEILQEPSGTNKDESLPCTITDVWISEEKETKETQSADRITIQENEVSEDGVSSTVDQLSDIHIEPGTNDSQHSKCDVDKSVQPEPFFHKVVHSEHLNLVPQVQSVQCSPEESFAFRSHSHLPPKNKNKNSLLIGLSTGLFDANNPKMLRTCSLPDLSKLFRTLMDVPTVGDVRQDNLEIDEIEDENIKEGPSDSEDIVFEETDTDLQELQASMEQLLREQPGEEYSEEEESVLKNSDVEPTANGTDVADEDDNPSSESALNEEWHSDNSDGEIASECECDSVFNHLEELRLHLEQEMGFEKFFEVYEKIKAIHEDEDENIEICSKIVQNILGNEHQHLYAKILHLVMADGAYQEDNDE
Briefly: Competitive binding affinity to NEK1 (unknown origin) at 10 uM in presence of ATP relative to control.

For experiment [5], the target named is T3, cAMP-dependent protein kinase catalytic subunit PRKX (Homo sapiens) (UniProt P51817).
T3 sequence (whole entry): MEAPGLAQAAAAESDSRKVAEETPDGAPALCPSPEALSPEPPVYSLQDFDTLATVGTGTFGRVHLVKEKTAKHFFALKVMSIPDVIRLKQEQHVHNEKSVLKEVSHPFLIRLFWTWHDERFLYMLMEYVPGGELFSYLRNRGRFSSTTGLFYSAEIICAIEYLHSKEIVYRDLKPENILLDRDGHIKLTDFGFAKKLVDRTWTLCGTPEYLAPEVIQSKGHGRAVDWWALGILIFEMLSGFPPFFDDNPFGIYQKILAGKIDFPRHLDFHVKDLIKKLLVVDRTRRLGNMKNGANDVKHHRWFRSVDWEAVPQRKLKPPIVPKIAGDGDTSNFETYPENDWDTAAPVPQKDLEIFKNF
The experiment is described as follows: Competitive binding affinity to PRKX (unknown origin) at 10 uM in presence of ATP relative to control.

Sequence of Glycogen synthase kinase-3 alpha (P49840 2-483 limits assumed): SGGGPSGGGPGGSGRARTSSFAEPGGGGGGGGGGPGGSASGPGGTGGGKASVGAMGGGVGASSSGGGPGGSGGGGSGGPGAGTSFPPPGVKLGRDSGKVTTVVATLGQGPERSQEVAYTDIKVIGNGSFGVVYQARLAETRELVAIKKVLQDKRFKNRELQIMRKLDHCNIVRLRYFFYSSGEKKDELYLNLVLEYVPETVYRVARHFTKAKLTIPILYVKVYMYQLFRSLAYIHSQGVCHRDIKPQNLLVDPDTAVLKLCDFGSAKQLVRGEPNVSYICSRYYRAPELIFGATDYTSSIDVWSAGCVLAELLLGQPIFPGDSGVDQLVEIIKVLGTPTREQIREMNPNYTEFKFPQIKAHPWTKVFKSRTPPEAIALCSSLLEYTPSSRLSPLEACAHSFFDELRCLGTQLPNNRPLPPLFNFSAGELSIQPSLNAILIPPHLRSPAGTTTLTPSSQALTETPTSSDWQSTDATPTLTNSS
Sequence of Serine/threonine-protein kinase MRCK beta (Homo sapiens) (Q9Y5S2 whole entry): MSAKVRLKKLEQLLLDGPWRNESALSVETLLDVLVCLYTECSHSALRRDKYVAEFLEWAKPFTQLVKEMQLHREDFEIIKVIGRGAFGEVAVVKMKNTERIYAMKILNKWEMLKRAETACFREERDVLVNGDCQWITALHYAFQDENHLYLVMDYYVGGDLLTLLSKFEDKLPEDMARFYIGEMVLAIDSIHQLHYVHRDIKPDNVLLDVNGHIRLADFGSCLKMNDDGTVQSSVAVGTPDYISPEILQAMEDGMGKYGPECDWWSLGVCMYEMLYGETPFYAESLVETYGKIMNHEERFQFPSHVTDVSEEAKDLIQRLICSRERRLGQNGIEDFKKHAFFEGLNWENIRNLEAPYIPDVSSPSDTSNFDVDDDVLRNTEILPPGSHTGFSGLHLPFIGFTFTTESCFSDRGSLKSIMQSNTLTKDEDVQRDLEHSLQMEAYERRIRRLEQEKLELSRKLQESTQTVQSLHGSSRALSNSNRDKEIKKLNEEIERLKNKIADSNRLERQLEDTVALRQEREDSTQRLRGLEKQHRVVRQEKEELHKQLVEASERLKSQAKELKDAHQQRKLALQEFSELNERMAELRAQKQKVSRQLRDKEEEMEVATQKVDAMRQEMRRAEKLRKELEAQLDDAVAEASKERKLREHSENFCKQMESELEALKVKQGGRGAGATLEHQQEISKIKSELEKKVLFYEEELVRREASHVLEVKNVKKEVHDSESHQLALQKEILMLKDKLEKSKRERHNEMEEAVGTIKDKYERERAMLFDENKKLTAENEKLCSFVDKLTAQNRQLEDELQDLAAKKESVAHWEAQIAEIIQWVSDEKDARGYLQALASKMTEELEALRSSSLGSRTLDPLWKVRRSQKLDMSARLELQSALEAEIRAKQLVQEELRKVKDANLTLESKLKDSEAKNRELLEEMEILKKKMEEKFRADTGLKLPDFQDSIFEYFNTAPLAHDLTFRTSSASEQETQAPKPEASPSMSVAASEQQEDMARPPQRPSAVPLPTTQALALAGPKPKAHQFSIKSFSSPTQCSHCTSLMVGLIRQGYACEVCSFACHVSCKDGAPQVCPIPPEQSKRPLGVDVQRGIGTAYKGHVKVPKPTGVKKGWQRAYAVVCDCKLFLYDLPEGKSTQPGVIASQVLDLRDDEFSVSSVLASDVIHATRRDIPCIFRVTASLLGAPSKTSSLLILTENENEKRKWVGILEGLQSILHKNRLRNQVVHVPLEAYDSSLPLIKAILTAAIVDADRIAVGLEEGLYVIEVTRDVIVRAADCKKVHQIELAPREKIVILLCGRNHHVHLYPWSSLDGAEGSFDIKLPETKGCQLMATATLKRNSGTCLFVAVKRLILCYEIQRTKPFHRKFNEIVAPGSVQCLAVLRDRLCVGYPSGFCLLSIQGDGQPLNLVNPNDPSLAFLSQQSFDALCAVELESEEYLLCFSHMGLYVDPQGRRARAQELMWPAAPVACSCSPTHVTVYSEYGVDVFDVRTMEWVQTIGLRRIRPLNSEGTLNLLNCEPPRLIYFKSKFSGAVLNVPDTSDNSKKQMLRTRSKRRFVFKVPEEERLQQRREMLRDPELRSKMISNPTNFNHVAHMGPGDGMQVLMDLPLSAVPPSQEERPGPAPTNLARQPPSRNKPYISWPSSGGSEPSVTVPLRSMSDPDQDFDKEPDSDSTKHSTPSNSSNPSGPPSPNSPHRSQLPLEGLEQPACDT

The inhibition is how much of the control response was suppressed. As for `O[C@H]1CC[C@H](Nc2nccc(-n3ccc4ccccc43)n2)CC1`, the inhibition in experiment [1] is 91%; in experiment [2], under 50%; in experiment [3], under 50%; in experiment [4], 84%; in experiment [5], under 50%.
Consider `O[C@H]1CC[C@H](Nc2nccc(-n3nnc4ccccc43)n2)CC1`, for which the inhibition in experiment [1] was 100%; in experiment [2], under 50%; in experiment [3], under 50%; in experiment [4], 98%; in experiment [5], under 50%.
With `CS(=O)(=O)CCCOc1cccc2c1ccn2-c1ccnc(N[C@H]2CC[C@H](C(=O)N3CCC(O)CC3)CC2)n1`, the inhibition in experiment [1] and in experiment [4] was over 85% throughout.
For the compound `O[C@H]1CC[C@H](Nc2nccc(-n3ncc4ccccc43)n2)CC1`, the inhibition in experiment [1] was 99%; in experiment [2], under 50%; in experiment [3], under 50%; in experiment [4], 96%; in experiment [5], under 50%.
Turning to `O[C@H]1CC[C@H](Nc2nccc(-c3n[nH]c4ccccc34)n2)CC1`, the inhibition in experiment [1] was 97%; in experiment [5], under 50%.
